From ChEMBL document CHEMBL4765334, “Chemical profiling of HIV-1 capsid-targeting antiviral PF74” (Eur J Med Chem, 2020)

Legend:
TZM = assay: Cytotoxicity against human TZM-GFP cells incubated for 72 hrs by XTT assay; assay type: cell-based; conditions: tzm, 72 h
Outline: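 TZM-GFP cells seeded at 1 × 10^4 per well and exposed continuously to increasing compound concentrations for 72 h. Viable cell number read by XTT proliferation kit. CC50 fitted as log(inhibitor) vs normalized response, variable slope, per independent assay and averaged. Run in duplicate, at least two independent experiments, reported as mean ± standard deviation.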

[1] = system: Human immunodeficiency virus 1; assay: Binding affinity to covalently-crosslinked hexameric HIV1 capsid protein A14C/E45C/W184A/M185A mutant expressed in Escherichia coli BL21(DE3)RIL assessed as change in melting temperature at 20 uM incubated for 30 mins by thermal shift dye based fluorescence analysis
Outline: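 Thermal shift: 15 μM CA121 in 50 mM sodium phosphate pH 8.0 with Sypro Orange and compound at 20 μM final or DMSO control. Heated 25 to 95 °C at 0.2 °C/10 s; fluorescence Ex 475–500, Em 520–590 nm. ΔTm = Tm(compound) − T0(DMSO) for CA hexamer melting.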

[2] = system: Human immunodeficiency virus 1; assay: Antiviral activity against HIV1 NL4-3 infected in human TZM-GFP cells assessed as number of GFP positive cells incubated for 48 hrs by imaging reader; assay type: functional, organism-based; conditions: Human immunodeficiency virus 1, NL4-3, TZM
Outline: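 TZM-GFP cells seeded 1 × 10^4/well and given increasing compound concentrations 24 h later; infected with HIV-1 NL4-3 (MOI = 1) after a further 24 h. Read-out after 48 h: GFP-positive cell counts (LTR-driven) versus DMSO controls. EC50 fitted as log(inhibitor) vs normalized response, variable slope, per experiment and averaged; mean ± SD, duplicates, at least two independent experiments.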

Compound | CC50 (TZM) | ΔTm [1] | EC50 [2]
Cc1[nH]c2ccccc2c1CC(=O)N[C@@H](Cc1ccccc1)C(=O)N(C)c1cccc(F)c1 | > 50 µM | 6.2 °C | 0.69 µM
CC(C)n1cc(CC(=O)N[C@@H](Cc2ccccc2)C(=O)N(C)c2cccc(Cl)c2)c2ccccc21 | 13 µM | 4.5 °C | 1.3 µM
Cc1[nH]c2ccccc2c1CC(=O)N[C@@H](Cc1ccccc1)C(=O)Nc1ccc(C#N)cc1 | > 100 µM | -0.6 °C | > 20 µM
CCn1cc(CC(=O)N[C@@H](Cc2ccccc2)C(=O)N(C)c2ccc(C)cc2)c2ccccc21 | 14 µM | 8.6 °C | 0.34 µM
Cc1[nH]c2ccccc2c1CC(=O)N[C@@H](Cc1ccccc1)C(=O)Nc1ccccc1 | 40 µM | 0.7 °C | > 20 µM
CCn1c(C)c(CC(=O)N[C@@H](Cc2ccccc2)C(=O)N(C)c2ccc(Cl)cc2)c2ccccc21 | 27 µM | 11.9 °C | 0.24 µM
Cc1[nH]c2ccccc2c1CC(=O)N[C@@H](Cc1ccccc1)C(=O)N(C)c1cccc(C(F)(F)F)c1 | 18 µM | 5.4 °C | 0.58 µM
O=C(Cc1c[nH]c2ccccc12)N[C@@H](Cc1ccccc1)C(=O)Nc1cccc(-c2nnn[nH]2)c1 | > 100 µM | -0.7 °C | > 20 µM
Cc1[nH]c2ccccc2c1CC(=O)N[C@@H](Cc1ccccc1)C(=O)NCc1cccc2[nH]ccc12 | 36 µM | 0 °C | > 20 µM
Cc1c(CC(=O)N[C@@H](Cc2ccccc2)C(=O)N(C)c2cccc(F)c2)c2ccccc2n1C(C)C | 17 µM | 7 °C | 0.29 µM
O=C(Cc1c[nH]c2ccccc12)N[C@@H](Cc1ccccc1)C(=O)Nc1ccc2ncsc2c1 | 68 µM | 0 °C | > 20 µM
CN(C(=O)[C@H](Cc1ccccc1)NC(=O)Cc1c[nH]c2ccccc12)c1cccc(Br)c1 | < 50 µM | 3.5 °C | 2 µM
CCn1c(C)c(CC(=O)N[C@@H](Cc2ccccc2)C(=O)N(C)c2ccc(C)cc2)c2ccccc21 | 18 µM | 11 °C | 0.23 µM
O=C(Cc1c[nH]c2ccccc12)N[C@@H](Cc1ccccc1)C(=O)Nc1cccnn1 | > 100 µM | 0.8 °C | > 20 µM
Cc1cc(NC(=O)[C@H](Cc2ccccc2)NC(=O)Cc2c[nH]c3ccccc23)n[nH]1 | > 100 µM | 0 °C | > 20 µM
CC(C)n1cc(CC(=O)N[C@@H](Cc2ccccc2)C(=O)N(C)c2cccc(F)c2)c2ccccc21 | 12 µM | 5.8 °C | 0.32 µM
O=C(Cc1c[nH]c2ccccc12)N[C@@H](Cc1ccccc1)C(=O)Nc1ccccc1 | 96 µM | 0 °C | > 20 µM
Cc1[nH]c2ccccc2c1CC(=O)N[C@@H](Cc1ccccc1)C(=O)Nc1ccc(Cl)cc1 | > 100 µM | 0 °C | > 20 µM
Cc1cc(NC(=O)[C@H](Cc2ccccc2)NC(=O)Cc2c(C)[nH]c3ccccc23)n[nH]1 | > 100 µM | 0 °C | > 20 µM
Cc1ccc(N(C)C(=O)[C@H](Cc2ccccc2)NC(=O)Cc2c(C)n(C(C)C)c3ccccc23)cc1 | 10 µM | 8.4 °C | 0.63 µM
CC(C)n1cc(CC(=O)N[C@@H](Cc2ccccc2)C(=O)N(C)c2ccc(Cl)cc2)c2ccccc21 | 10 µM | 7.1 °C | 0.32 µM
CN(C(=O)[C@H](Cc1ccccc1)NC(=O)Cc1c[nH]c2ccccc12)c1ccc(Cl)cc1 | < 50 µM | 4.6 °C | 0.45 µM
CCn1c(C)c(CC(=O)N[C@@H](Cc2ccccc2)C(=O)N(C)c2cccc(Cl)c2)c2ccccc21 | 16 µM | 9.2 °C | 0.49 µM
Cc1[nH]c2ccccc2c1CC(=O)N[C@@H](Cc1ccccc1)C(=O)Nc1nc2ccccc2[nH]1 | 15 µM | -0.6 °C | 11 µM
